The values below come from ChEMBL document CHEMBL4706642, “Discovery of a Potent Dual Inhibitor of Acetylcholinesterase and Butyrylcholinesterase with Antioxidant Activity that Alleviates Alzheimer-like Pathology in Old APP/PS1 Mice” (J Med Chem, 2021).

Each structure is given as a SMILES string. The source made the active and inactive calls. The calls are words filed in the database; no cut-off is given here.

Experiment [1] concerns Mus musculus. The experiment can be described thus: Antialzheimer activity in 11 months old APP/PS1 double mutant-transgenic mouse model assessed as ratio of amyloid beta42 to amyloid beta40 levels in hippocampus at 2 mg/kg, ip administered thrice a week for 4 weeks by ELISA (reference value: 7.99 +/- 0.60). The experiment is classed as functional.
The target of another experiment is Cholinesterase (Homo sapiens, UniProt P06276). The experiment can be described thus: Inhibition of human serum BChE using butyrylthiocholineiodide as substrate preincubated for 20 mins followed by substrate addition by Ellman's method relative to parent compound. The experiment is classed as cell-free.
Chain of Cholinesterase (P06276 whole entry): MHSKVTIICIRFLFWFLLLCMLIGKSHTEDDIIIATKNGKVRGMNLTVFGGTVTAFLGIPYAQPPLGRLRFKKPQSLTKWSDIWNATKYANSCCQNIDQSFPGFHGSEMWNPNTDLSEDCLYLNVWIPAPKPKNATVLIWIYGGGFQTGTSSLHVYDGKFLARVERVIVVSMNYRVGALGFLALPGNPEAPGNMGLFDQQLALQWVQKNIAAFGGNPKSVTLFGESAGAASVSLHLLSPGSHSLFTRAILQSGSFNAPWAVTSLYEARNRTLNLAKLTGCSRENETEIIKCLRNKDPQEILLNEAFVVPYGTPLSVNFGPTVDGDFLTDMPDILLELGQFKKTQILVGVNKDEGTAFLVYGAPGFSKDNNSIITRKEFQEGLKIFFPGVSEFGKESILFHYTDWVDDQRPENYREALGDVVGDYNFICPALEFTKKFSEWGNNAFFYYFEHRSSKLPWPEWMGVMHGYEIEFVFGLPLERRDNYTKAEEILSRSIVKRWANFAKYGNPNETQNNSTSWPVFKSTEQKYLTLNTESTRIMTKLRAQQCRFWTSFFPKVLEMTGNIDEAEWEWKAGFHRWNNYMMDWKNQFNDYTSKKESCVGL
For experiment [2], the system named is Mus musculus. The experiment in a line: Antialzheimer activity in 11 months old APP/PS1 double mutant-transgenic mouse model assessed as amyloid beta42 levels in hippocampus at 2 mg/kg, ip administered thrice a week for 4 weeks by ELISA (Rvb= 69.0 +/- 4.54 pg/ml). The experiment is classed as functional. The essentials: (§1)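 Male APP/PS1 mice received 2 mg/kg i.p. in saline (or vehicle), three times weekly for 4 weeks. After the behavioral tests, hippocampus was collected and Aβ40 and Aβ42 were measured with a specific ELISA kit. Mean ± SEM, n = 7 mice per group; one-way ANOVA with Bonferroni post hoc.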

For experiment [3], the system named is Mus musculus. The experiment can be described thus: Cognitive enhancing effect in 11 months old APP/PS1 double mutant-transgenic mouse model assessed as increase in preference index for object at 2 mg/kg, ip administered thrice a week for 4 weeks by novel object recognition test. The experiment is classed as functional, organism-based. The essentials:
(§2)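 Male APP/PS1 mice received 2 mg/kg i.p. in saline (or vehicle), three times per week for 4 weeks. Preference index = time exploring the relocated or novel object divided by total time exploring both objects. Mean ± SEM, n = 7 per group; one-way ANOVA with Bonferroni post hoc.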

The test system of experiment [4] is Mus musculus. The experiment can be described thus: Antialzheimer activity in 11 months old APP/PS1 double mutant-transgenic mouse model assessed as amyloid beta40 levels in hippocampus at 2 mg/kg, ip administered thrice a week for 4 weeks by ELISA (reference value: 8.65 +/- 0.44 pg/ml). The experiment is classed as functional. The gist of the method:
as §1
A general note: In an ELISA, binding on a coated surface is turned into a signal by an enzyme label.

Experiment [5] has as its target T1, Acetylcholinesterase (Homo sapiens, UniProt P22303). The experiment can be described thus: Inhibition of recombinant human AChE using acetylthiocholineiodide as substrate preincubated for 20 mins followed by substrate addition by Ellman's method relative to parent compound. In general terms: Ellman's reagent forms a yellow product with free thiols.
Experiment [6] has as its system Mus musculus. The experiment can be described thus: Cognitive enhancing effect in 11 months old APP/PS1 double mutant-transgenic mouse model assessed as increase in preference index for object at 2 mg/kg, ip administered thrice a week for 4 weeks by novel object localization test. The experiment is classed as functional, organism-based. The gist of the method: as §2

Experiment [7] has as its target T1, Acetylcholinesterase. The experiment in a line: Mixed-type inhibition of recombinant human AChE assessed as inhibition constant using acetylthiocholine iodide as substrate by Cornish-Bowden plot analysis. The gist of the method: (§3)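 Kinetics on human recombinant AChE with acetylthiocholine at 0.113–0.566 mM and inhibitor at 0.17–1.36 nM. Lineweaver–Burk plots were fitted by weighted least squares. Ki was taken as the negative x-intercept of a replot of slopes vs [I]. K'i came from a plot of apparent 1/vmax vs [I]. Two independent experiments, each in triplicate.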

The target in experiment [8] is T1, Acetylcholinesterase. The experiment in a line: Mixed-type inhibition of recombinant human AChE using varying concentration of acetylthiocholine iodide as substrate at 0.17 to 1.36 nM by Lineweaver-burk plot analysis. The gist of the method:
as §3

Experiment [9] concerns the target T1, Acetylcholinesterase. The experiment can be described thus: Mixed-type inhibition of recombinant human AChE assessed as dissociation constant for protein-substrate-compound complex using acetylthiocholine iodide as substrate by Cornish-Bowden plot analysis. The essentials:
as §3

Experiment [10] deals with Acetylcholinesterase (Electrophorus electricus) (UniProt O42275). The experiment can be described thus: Displacement of propidium iodide from PAS-region of electric eel AChE assessed as decrease in fluorescence intensity at 4 to 64 uM by spectrofluorimetric analysis relative to control. As to conditions: dose 4-64 µM. The arrangement: scale not given: the % may be the effect or the level left. The essentials:
(§4)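 Back-titration fluorescence assay using electric eel AChE (type VI-S). Inhibitor was added in successive aliquots from a MeOH stock. Emission was read at 602 nm with excitation at 535 nm, after subtracting blanks. […] Three independent experiments.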

For experiment [11] the target is unchanged. The experiment can be described thus: Displacement of propidium iodide from PAS-region of electric eel AChE assessed as decrease in fluorescence intensity by spectrofluorimetric analysis. The essentials: as §4

T1 sequence (P22303 whole entry): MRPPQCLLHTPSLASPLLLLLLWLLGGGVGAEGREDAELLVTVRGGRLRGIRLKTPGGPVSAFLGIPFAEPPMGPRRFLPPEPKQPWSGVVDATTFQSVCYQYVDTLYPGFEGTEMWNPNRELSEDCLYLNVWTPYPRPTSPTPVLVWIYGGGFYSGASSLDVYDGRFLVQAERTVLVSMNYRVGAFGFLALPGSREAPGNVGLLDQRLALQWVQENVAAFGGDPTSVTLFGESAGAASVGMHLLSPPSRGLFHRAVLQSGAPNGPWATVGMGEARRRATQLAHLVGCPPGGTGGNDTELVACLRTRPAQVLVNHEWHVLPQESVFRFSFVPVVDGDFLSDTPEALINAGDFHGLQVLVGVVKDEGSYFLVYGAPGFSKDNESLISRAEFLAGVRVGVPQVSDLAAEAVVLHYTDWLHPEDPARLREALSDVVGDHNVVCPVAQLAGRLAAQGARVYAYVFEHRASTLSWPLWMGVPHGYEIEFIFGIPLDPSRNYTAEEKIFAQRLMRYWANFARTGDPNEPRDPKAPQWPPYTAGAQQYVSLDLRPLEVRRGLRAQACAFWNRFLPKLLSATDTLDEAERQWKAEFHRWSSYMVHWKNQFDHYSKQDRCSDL
Chain of Acetylcholinesterase (Electrophorus electricus) (O42275 24-633 limits assumed): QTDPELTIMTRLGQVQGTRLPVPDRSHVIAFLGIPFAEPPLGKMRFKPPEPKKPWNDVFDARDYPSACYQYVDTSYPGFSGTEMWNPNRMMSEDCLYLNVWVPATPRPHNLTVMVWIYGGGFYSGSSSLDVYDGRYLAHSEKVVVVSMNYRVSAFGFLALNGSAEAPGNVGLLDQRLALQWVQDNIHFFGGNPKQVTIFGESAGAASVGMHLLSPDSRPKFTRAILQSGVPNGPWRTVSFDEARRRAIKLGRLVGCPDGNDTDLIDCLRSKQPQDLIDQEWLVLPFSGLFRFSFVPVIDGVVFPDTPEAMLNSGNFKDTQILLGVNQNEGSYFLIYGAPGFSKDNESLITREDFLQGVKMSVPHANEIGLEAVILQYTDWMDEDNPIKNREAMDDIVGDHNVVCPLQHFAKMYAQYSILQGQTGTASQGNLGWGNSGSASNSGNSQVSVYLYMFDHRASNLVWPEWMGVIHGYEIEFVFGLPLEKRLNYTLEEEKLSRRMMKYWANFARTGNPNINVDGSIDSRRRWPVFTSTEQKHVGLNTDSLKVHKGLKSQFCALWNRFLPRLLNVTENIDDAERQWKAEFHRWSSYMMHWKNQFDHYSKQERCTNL

Regarding `COc1cc(CNC(=O)Cc2cn(CCCCC3=CC4Cc5nc6cc(Cl)ccc6c(N)c5C(C3)C4)nn2)ccc1O` (stereo not drawn), the Ratio in the experiment with Mus musculus [1] came to 3.42. Further, the fold change (FC) on Cholinesterase and at Acetylcholinesterase [5] was 25 in each case. The Activity with Mus musculus [2] came to 62.6 pg/mL; in the experiment on Mus musculus [4] it was 18.4 pg/mL. Further, the outcome in the experiment with Mus musculus [3] and in the experiment with Mus musculus [6] was Active.

By Ki is commonly meant a measure of affinity in units of concentration, obtained from inhibition or displacement. As a reminder, the Kd is the free concentration of one partner at which half of the binding sites on the other are occupied at equilibrium, for simple one-to-one binding. `COc1cc(CNC(=O)CCCCCCNc2c3c(nc4cc(Cl)ccc24)CC2C=C(C)CC3C2)ccc1O` (stereo not drawn): the Ki at Acetylcholinesterase [7] came to 0.68 nM; on Acetylcholinesterase [9] it was 0.94 nM. Moreover, on Acetylcholinesterase [8], the equilibrium dissociation constant (Kd) is 0.94 nM. Further, the inhibition entry on Acetylcholinesterase [8] (dose 0.17-1.36 nM) was “Active”. The Activity in experiment [10] is 23%; in experiment [11], “Dose-dependent effect”.
